Data: ChEMBL document CHEMBL2150950, “Effect of 4-aryl-2-methyl-5-nitro-1,4-dihydropyridine-3-carboxylates on the guinea pig papillary muscle and isolated human vena saphena magna that is used for coronary artery bypass grafting” (2011)

Tests used:
[1] = (§1) Ionotropic effect in guinea pig ventricle papillary muscles assessed as lengthening of 10% repolarized cardiac action potential duration time at 10^-7 M by microelectrode technique relative to untreated control (reference value: 52 to 54 APD10 ms) in presence of 3.1 x 10^-6 M inward rectifier current blocker BaCl2; assay type: functional, Cavia porcellus
[2] = (§2) Ionotropic effect in guinea pig ventricle papillary muscles assessed as lengthening of 90% repolarized cardiac action potential duration time at 10^-7 M by microelectrode technique relative to untreated control (reference value: 209 to 222 APD50 ms) in presence of 2 x 10^-5 M KATP channel blocker glibenclamide; assay type: functional, Cavia porcellus
[3] = as §1, with “50%” for “10%”, “10^-4” for “10^-7”, “180” for “52”, “192 APD50” for “54 APD10”; assay type: functional, Cavia porcellus
[4] = Ionotropic effect in guinea pig ventricle papillary muscles assessed as lengthening of 25% repolarized cardiac action potential duration time at 10^-5 M by microelectrode technique relative to untreated control (reference value: 84 to 104 APD25 ms); assay type: functional, Cavia porcellus, Papillary muscle
[5] = Ionotropic effect in guinea pig right ventricle papillary muscles assessed as contraction force at 10^-7 M by force transduction assay relative to untreated control (reference value: 100%) in presence of 3.1 x 10^-6 M inward rectifier current blocker BaCl2; assay type: functional, Cavia porcellus, Heart right ventricle
[6] = Ionotropic effect in guinea pig right ventricle papillary muscles assessed as contraction force at 10^-5 M by force transduction assay relative to untreated control (reference value: 100%); assay type: functional, Cavia porcellus, Papillary muscle
[7] = (§3) Ionotropic effect in guinea pig ventricle papillary muscles assessed as lengthening of 50% repolarized cardiac action potential duration time at 10^-5 M by microelectrode technique relative to untreated control (reference value: 180 to 192 APD50 ms) in presence of 1 x 10^-6 M IKr channel blocker Sotalol; assay type: functional, Cavia porcellus
[8] = as §1, with “10^-5” for “10^-7”; assay type: functional, Cavia porcellus
[9] = as §3, with “90%” for “50%”, “10^-6” for “10^-5”, “209” for “180”, “222” for “192”; assay type: functional, Cavia porcellus
[10] = Ionotropic effect in guinea pig ventricle papillary muscles assessed as lengthening of 10% repolarized cardiac action potential duration time at 10^-4 M by microelectrode technique relative to untreated control (reference value: 37 to 47 APD10 ms); assay type: functional, Cavia porcellus, Papillary muscle
[11] = as §1, with “90%” for “10%”, “10^-4” for “10^-7”, “209” for “52”, “222 APD50” for “54 APD10”; assay type: functional, Cavia porcellus
[12] = as §3, with “90%” for “50%”, “209” for “180”, “222” for “192”; assay type: functional, Cavia porcellus
[13] = Ionotropic effect in guinea pig ventricle papillary muscles assessed as lengthening of 90% repolarized cardiac action potential duration time at 10^-6 M by microelectrode technique relative to untreated control (reference value: 132 to 176 APD50 ms); assay type: functional, Cavia porcellus, Papillary muscle
[14] = Ionotropic effect in guinea pig right ventricle papillary muscles assessed as contraction force at 10^-6 M by force transduction assay relative to untreated control (reference value: 100%) in presence of 1 x 10^-6 M IKr channel blocker Sotalol; assay type: functional, Cavia porcellus, Heart right ventricle
[15] = as §1, with “90%” for “10%”, “10^-5” for “10^-7”, “209” for “52”, “222 APD50” for “54 APD10”; assay type: functional, Cavia porcellus
[16] = as §1, with “25%” for “10%”, “10^-5” for “10^-7”, “120” for “52”, “131 APD25” for “54 APD10”; assay type: functional, Cavia porcellus
[17] = as §2, with “10^-4” for “10^-7”; assay type: functional, Cavia porcellus
[18] = Ionotropic effect in guinea pig right ventricle papillary muscles assessed as contraction force at 10^-4 M by force transduction assay relative to untreated control (reference value: 100%) in presence of 2 x 10^-5 M KATP channel blocker glibenclamide; assay type: functional, Cavia porcellus, Heart right ventricle
[19] = as §2, with “10^-6” for “10^-7”; assay type: functional, Cavia porcellus
[20] = as §1, with “10^-4” for “10^-7”; assay type: functional, Cavia porcellus
[21] = Vasodilatory activity in human vena saphena magna assessed as reduction in phenylephrine-induced smooth muscle contraction at 0.1 uM; assay type: functional; parameters: scale not given: the % may be the effect or the level left
In short: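 Saphenous vein rings came from 37 CABG patients. They were bathed in Tyrode's solution (mM: NaCl 137, KCl 5.4, CaCl2 1.8, MgCl2 0.9, Tris HCl 10, glucose 5; pH 7.4), equilibrated 45–60 min and washed every 15 min. Rings were precontracted with 10^-4 M phenylephrine, then given cumulative test agent at 10^-7 to 10^-4 M. Isometric relaxation was recorded, as means ± SE.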

[22] = Ionotropic effect in guinea pig right ventricle papillary muscles assessed as contraction force at 10^-6 M by force transduction assay relative to untreated control (reference value: 100%); assay type: functional, Cavia porcellus, Papillary muscle
[23] = as §2, with “25%” for “90%”, “10^-4” for “10^-7”, “120” for “209”, “131 APD25” for “222 APD50”; assay type: functional, Cavia porcellus

SMILES: CCCOCCOC(=O)C1=C(C)NC=C([N+](=O)[O-])C1c1ccccc1OC(F)F (stereo not drawn)
- Time [1]: 64.3 ms
- Time [2]: 234.5 ms
- Time [3]: 238 ms
- Time [4]: 133 ms
- Activity [5]: 111.4%
- Activity [6]: 134%
- Time [7]: 199 ms
- Time [8]: 63.4 ms
- Time [9]: 224 ms
- Time [10]: 55.5 ms
- Time [11]: 267.9 ms
- Time [12]: 227.7 ms
- Time [13]: 229 ms
- Activity [14]: 93.6%
- Time [15]: 260.5 ms
- Time [16]: 155 ms
- Time [17]: 276 ms
- Activity [18]: 211%
- Time [19]: 247 ms
- Time [20]: 61.36 ms
- Activity [21]: 26%
- Activity [22]: 120%
- Time [23]: 164.8 ms
